# Measurements as given in PubChem BioAssay AID602194 (The Scripps Research Institute Molecular Screening Center, 2012).
# In all, about 2,400 compounds went through this assay and about 140 (5.8%) were called active.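 How the source made its calls: active means mean activation across replicates exceeds the hit threshold derived in the earlier primary screen (cut at about 18% in these data); inactive means the rest.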 The list is a sample of the results.
# Biological target: Mu-type opioid receptor (Homo sapiens) + Delta-type opioid receptor (Homo sapiens) (UniProt P35372+P41143)
# Assay: agonists of MOR-DOR heterodimerization, counter-screen for MC4R biased agonist project, cell-based, luminescence (AID 602194)
# Details: U2OS PathHunter beta-arrestin, beta-gal luminescence; at 9.2 µM; stronger effect = higher value; percent of deltorphin B response, DMSO zero
# In short: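 Repeats: triplicate; Test system: U2OS Mu-Delta cell line; Benchmarks: Deltorphin B 0.9 µM final as 100%, DMSO only as 0%; Measured by: beta-gal complementation luminescence; Schedule: 3 h compound exposure at 37 °C, 1 h room-temperature readout; Dosing: single dose, 9.2 µM final nominal compound concentration.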
# Chain of Mu-type opioid receptor (Homo sapiens) + Delta-type opioid receptor (Homo sapiens) (P35372 whole entry, looked up): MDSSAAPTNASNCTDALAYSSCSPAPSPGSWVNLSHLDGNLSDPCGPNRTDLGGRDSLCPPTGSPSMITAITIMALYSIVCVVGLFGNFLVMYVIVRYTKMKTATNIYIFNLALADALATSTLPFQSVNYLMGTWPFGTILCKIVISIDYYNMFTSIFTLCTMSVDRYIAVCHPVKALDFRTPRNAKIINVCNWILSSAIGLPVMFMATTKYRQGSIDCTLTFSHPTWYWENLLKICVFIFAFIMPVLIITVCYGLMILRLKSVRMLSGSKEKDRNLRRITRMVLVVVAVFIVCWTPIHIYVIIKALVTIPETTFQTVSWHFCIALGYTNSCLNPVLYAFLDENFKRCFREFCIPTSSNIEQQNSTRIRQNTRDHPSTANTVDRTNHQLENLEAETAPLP
# Chain of Mu-type opioid receptor (Homo sapiens) + Delta-type opioid receptor (Homo sapiens) (P41143 whole entry, looked up): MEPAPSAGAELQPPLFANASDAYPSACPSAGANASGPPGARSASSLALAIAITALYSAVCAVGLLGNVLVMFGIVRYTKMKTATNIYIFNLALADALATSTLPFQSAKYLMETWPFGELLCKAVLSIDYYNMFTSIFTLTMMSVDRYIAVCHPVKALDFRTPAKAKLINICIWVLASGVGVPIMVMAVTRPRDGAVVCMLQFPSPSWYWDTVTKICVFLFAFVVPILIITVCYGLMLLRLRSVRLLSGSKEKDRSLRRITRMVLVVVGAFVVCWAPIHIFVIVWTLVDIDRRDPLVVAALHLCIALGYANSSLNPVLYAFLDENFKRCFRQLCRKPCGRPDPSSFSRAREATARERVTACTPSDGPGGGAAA
row,Structure (SMILES),activation
1,COc1ccc(S(=O)(=O)N/N=C\c2ccc(OC)c(COc3ccc(C)cc3[N+](=O)[O-])c2)cc1,3.27% (inactive)
2,C=CCn1c(SCC(=O)c2ccc(Br)cc2)nnc1C(C)NC(=O)Cc1ccc(OC)cc1 (stereo not given),7.14% (inactive)
3,CSc1nc2sc3c(c2c(=O)[nH]1)CCc1ccccc1-3,7.74% (inactive)
4,O=C(COC(=O)c1cccc(Br)c1)Nc1cccc2c1C(=O)c1ccccc1C2=O,6.2% (inactive)
5,COc1cccc(CNCCc2c[nH]c3ccccc23)c1OCc1ccccc1F,39.6% (active)
6,Cc1cc(C)cc(C(=O)OCC(=O)NCCNC(=O)COC(=O)c2cc(C)cc(C)c2)c1,3.35% (inactive)
7,COC(=O)c1sccc1NC(=O)CCC1CCCC1,6.23% (inactive)
8,Cc1ccc(-c2csc(SCC(=O)Nc3cc(C)on3)n2)cc1,7.19% (inactive)
9,COc1ccc(/C=N/NC(=O)Nc2ccc3nsnc3c2)c(OC)c1,3.63% (inactive)
10,Cc1ccc(-c2csc(NC(=O)Cn3[nH]c(=O)c4ccccc4c3=O)n2)cc1,6.76% (inactive)
11,CCN(CC)S(=O)(=O)c1ccc(C)c(NC(=O)COc2ccc(Br)cc2Cl)c1,6.67% (inactive)
12,Cc1ccc(S(=O)(=O)NCCC(=O)Nc2ccc(C)c(Cl)c2)cc1C,10.4% (inactive)
13,Cc1nn2cc(-c3ccc(Cl)cc3)cnc2c1Br,2.93% (inactive)
14,CCn1c(SCC(=O)Nc2cccc(F)c2)nnc1-c1cc2cc(Br)ccc2o1,6.83% (inactive)
15,Cc1cc(/C=C(/C#N)C(=O)Nc2ccc(Cl)cc2)c(C)n1-c1cccnc1,4.36% (inactive)
16,CN(C)CCNC(=O)c1cccc(-c2cnc3c(NC=O)cc(-c4cccc(C(F)(F)F)c4)cn23)c1,7.61% (inactive)
17,COc1cccc(CNC(=O)c2nnn(CC(=O)Nc3cc(Cl)ccc3C)c2N)c1,11.8% (inactive)
18,COc1cccc(NC(=S)NC(=O)c2c(Cl)c(C)nn2C)c1,3.17% (inactive)
19,S=C(NCCCc1cnc[nH]1)NCCCN(Cc1ccc(Cl)c(Cl)c1)c1ccc(Br)cn1,5.39% (inactive)
20,Cn1c(=S)sc2ccc3ccccc3c21,6.66% (inactive)
21,Clc1ccc(Nc2ncnc3c2nnn3Cc2ccccc2)cc1,5.74% (inactive)
22,CCOC(=O)c1c(-c2ccc(C)cc2C)csc1NC(=O)CSc1nnnn1C,7.04% (inactive)
23,O=C(NC(=S)Nc1cccc2c(O)cccc12)c1cccc(Br)c1,8.2% (inactive)

row,Structure (SMILES),activation
1,CCc1ccc2c(c1)cc(CN(C(=S)Nc1ccccc1Cl)C1CC1)c1nnnn12,2.95% (inactive)
2,COc1ccc(Cl)cc1-n1c(C)cc(C(=O)OCC(=O)N2CC(=O)Nc3ccccc32)c1C,3.77% (inactive)
3,COc1cccc(-c2cnc3c(NC(C)=O)cc(-c4cc(F)ccc4OC)cn23)c1,3.13% (inactive)
4,Cc1ccsc1/C=N/Nc1ccc(Cl)nn1,5.93% (inactive)
5,COc1ccccc1NC(=O)Nc1nnc(Cc2ccc(F)cc2)s1,10.7% (inactive)
6,COc1ccc(S(=O)(=O)N2CCC(C(=O)OCC(=O)c3ccccc3)CC2)cc1[N+](=O)[O-],4.26% (inactive)
7,O=C(Nc1sc2c(c1-c1nc3ccccc3[nH]1)CCCC2)C1CC1,4.53% (inactive)
8,CN(C)CCCN(C(=O)c1ccc(S(=O)(=O)N2CCCCCC2)cc1)c1nc2ccc(Br)cc2s1,16.5% (inactive)
9,Cc1ccc(C(=O)Nc2ccc(NC(=O)c3cccs3)cc2)c(C)c1,6.51% (inactive)
10,CCN(CC)c1ccc(C(=O)N/N=C/c2ccc(N3CCOCC3)cc2)cc1,13.2% (inactive)
11,NC(N)=Nc1nc(-c2ccccc2)c2cc(Cl)ccc2n1,5.11% (inactive)
12,N#CC(=C1SC=CS1)c1nc(-c2ccccc2)cs1,3.11% (inactive)
13,Cc1cc(OCc2cc(C(=O)NCc3cc(C(C)C)no3)no2)cc(C)c1Cl,3.52% (inactive)
14,CCOC(=O)c1nn(-c2ccccc2F)c2nc(Nc3ccccc3)cc(=O)n12,17.8% (inactive)
15,COc1cccc2sc(N(CCCN(C)C)C(=O)C(c3ccccc3)c3ccccc3)nc12,9.67% (inactive)
16,CCN1CCN(CCNC(=O)c2ccc(/C=C3/Sc4ccccc4N(Cc4cccc(C)c4)C3=O)cc2)CC1,4.15% (inactive)
17,COc1ccccc1-c1cc(NC(C)=O)c2ncc(-c3ccc(F)cc3)n2c1,4.19% (inactive)
18,COC(=O)c1c(C)[nH]c(C(=O)/C=C/c2ccc(Cl)cc2)c1C,4.27% (inactive)
19,CSc1ccc(/C=N\NC(=O)COc2ccc(Cl)cc2Br)cc1,5.52% (inactive)
20,CC(C)c1ccc2c(c1)c(SC(C)(C)C)c(CC(C)(C)C(=O)O)n2Cc1ccc(Cl)cc1,4.65% (inactive)
21,O=C(Nc1ccc2oc(-c3ccc4ccccc4c3)nc2c1)c1cccs1,5.63% (inactive)
22,Oc1ccccc1N1CCN(c2ncnc3sc(-c4ccccc4)cc23)CC1,3.28% (inactive)
23,Cc1ccc(CCC(=O)Nc2ncc(Cc3cc(Cl)ccc3Cl)s2)o1,10.6% (inactive)

row,Structure (SMILES),activation
1,COCCN(CCOC)S(=O)(=O)c1ccc(C(=O)Nc2nc3c(s2)CCc2ccccc2-3)cc1,6.22% (inactive)
2,COc1ccc(C(N)c2csc(NC(=O)Nc3cccc(C(F)(F)F)c3)n2)cc1 (stereo not given),13.5% (inactive)
3,Cc1ccccc1NC(=O)c1ccc(COc2ccc3c(C)cc(=O)oc3c2)cc1,12.7% (inactive)
4,COc1ccc2sc(-c3ccc(S(C)(=O)=O)cc3)c(C#Cc3cncn3C)c2c1,9.34% (inactive)
5,CCCCCCCCCCOC(=O)Cn1c(COc2cccc(OC)c2)[n+](C)c2ccccc21,19.9% (active)
6,CC(=O)Nc1cc(-c2ccccc2N(C)C)cn2c(-c3ccc(F)c(Cl)c3)cnc12,4.79% (inactive)
7,COc1ccc(C(=O)c2oc3ccc(Br)cc3c2NC(C)=O)cc1,1.7% (inactive)
8,COc1ccc(Nc2ncnc3sc(-c4ccccc4)cc23)c(OC)c1,3.93% (inactive)
9,Cc1ccc2nc(-c3ccncc3)cc(C(=O)Nc3ccc(OC(F)F)cc3)c2c1,8.13% (inactive)
10,CN(C)C(=O)c1cccc(-c2cnc3c(NC=O)cc(-c4ccc(F)cc4)cn23)c1,1.45% (inactive)
11,Cc1ccc(-n2cc3ccc([N+](=O)[O-])cc3n2)cc1,7.27% (inactive)
12,O=C(CCCCCn1c(=S)[nH]c2cc3c(cc2c1=O)OCO3)N1CCN(c2ccc(F)cc2)CC1,3.68% (inactive)
13,O=C(CSc1ccccc1)Nc1nnc(/C=C/c2ccccc2)s1,6.5% (inactive)
14,COc1ccc(C)c(Cn2c(-c3nonc3N)nc3ccccc32)c1,5.04% (inactive)
15,CCOC(=O)c1[nH]c2c(c1-c1ccccc1)C(=O)CC(c1ccc(Cl)cc1)C2 (stereo not given),6.76% (inactive)
16,CCOC(=O)c1c(-c2ccccc2)oc2cc(Br)c(O)c(C=O)c12,3.34% (inactive)
17,COc1ccc(Cc2nnc(NC(=O)c3ccc(OC)cc3OC)s2)cc1,4.47% (inactive)
18,Cc1c(-c2ccccc2)n[nH]c1C(=O)N=Nc1c(O)[nH]c2ccccc12,8.27% (inactive)
19,COc1ccc(OCC(=O)Nc2ccc(N3CCC(C)CC3)cc2)cc1,2.59% (inactive)
20,COc1cc(NC(=O)c2cncc(-c3ccc(C#N)cc3)c2)cc(C(=O)Nc2cccc(C(F)(F)F)c2)c1,5.39% (inactive)
21,COc1ccc2nc(NC(=O)c3ccc(Br)s3)sc2c1,8.88% (inactive)
22,O=C(NC1CCCCCC1)c1cccnc1Sc1ccc(Cl)cc1,3.4% (inactive)
23,COc1ccc(Nc2oc(-c3ccccc3Cl)nc2C#N)cc1,6.69% (inactive)

row,Structure (SMILES),activation
1,COCCNc1nc(Nc2ccccc2Cl)c2sc(-c3ccccc3)cc2n1,5.13% (inactive)
2,CSc1ccc(S(=O)(=O)NCc2ccc(Cl)cc2)cc1,8.41% (inactive)
3,Cc1ccc([C@H]2C[C@H](O)[C@@H](n3cc(COC(=O)c4ccccc4)nn3)CN2C(=O)C2CCCCC2)cc1,5.71% (inactive)
4,Brc1ccc(-c2csc(N/N=C/c3cccnc3)n2)cc1,5.84% (inactive)
5,O=C(NC(c1ccc(-c2ccccc2)cc1)c1cnccn1)C1CCN(CCOc2ccc(Cl)cc2Cl)CC1 (stereo not given),9.53% (inactive)
6,Cc1csc(NC(=O)c2ccc(-c3ccc(Cl)cc3Cl)o2)n1,5.41% (inactive)
7,COC(=O)c1nc2n(n1)C(c1ccc([N+](=O)[O-])cc1)C(C(=O)Nc1ccc(Cl)cc1)=C(C)N2 (stereo not given),3.4% (inactive)
8,CCN1C[C@@H]2[C@@H]3C(=O)N(Cc4ccccc4)C(=O)[C@@H]3[C@](Cc3ccccc3)(C(=O)OC)N2C1=NC1CCCCC1,5.52% (inactive)
9,Cc1ccc(Nc2nnc(SCC(=O)c3cc4ccccc4o3)s2)cc1C,4.48% (inactive)
10,Cc1ccc(-n2nc3cc(Cl)c(NC(=O)c4ccco4)cc3n2)cc1,0.83% (inactive)
11,O=C(CCCCCN1C(=O)c2cccc3cccc(c23)C1=O)NCc1ccco1,9.12% (inactive)
12,CCCOc1ccc(C(=O)C(CCC(CNCC)C(=O)c2ccc(OCCC)cc2)CNCC)cc1 (stereo not given),17.3% (inactive)
13,CCCCN1CC(C)(C)[C@H](CC(=O)Nc2ccc(Br)cc2)C1=O,4.9% (inactive)
14,COc1ccc(C(=O)n2nc(-c3ccc(C)cc3)nc2N)cc1OC,4.64% (inactive)
15,CCc1ccc(Nc2ncc3c(n2)CC(c2ccco2)CC3=O)cc1 (stereo not given),13.5% (inactive)
16,O=C(N/N=C/c1ccc(OC(=O)c2ccccc2Cl)cc1)c1ccc(O)cc1,6.45% (inactive)
17,O=C(OCc1cn(-c2ccc(Cl)c(Cl)c2)nn1)c1ccccc1Cl,3.56% (inactive)
18,COc1c(Cl)cc(C(=O)Nc2ccc(Cl)cn2)cc1Cl,7.15% (inactive)
19,CCCCCCCCCCOC(=O)Cn1c(COc2ccc(C)cc2)[n+](C)c2ccccc21,22.4% (active)
20,CCCCNc1c(-c2cccc(Sc3ccc(OC)cc3)c2)nc2ccccn12,6.07% (inactive)
21,N#CCC(=O)N/N=C/c1cn(Cc2ccc3ccccc3c2)c2ccccc12,25.5% (active)
